Source: PubChem (The Scripps Research Institute Molecular Screening Center)
Most compounds without a hit are left out; they make up all but 2.4% or so of the library.
IMP-1 inh: blocks Pseudomonas aeruginosa IMP-1 metallo-beta-lactamase | purified IMP-1, nitrocefin hydrolysis, epi-absorbance fluorescence | inhibition, % at 5.6 µM | hit rate 0.45% among 290,000 | AID 1556;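 active means inhibition above the mean plus 3 SD of all compounds in the same screening run, cut at about 4.5% in these data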
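Assay system: purified IMP-1; Quantity: IMP-1 0.2 nM before substrate addition; Medium: HEPES buffer pH 7.1 with ZnSO4 and Brij 35; Incubation: 15 min enzyme–compound preincubation, then 25 min nitrocefin reaction, 25 °C; Signal: fluorescence quenching readout, ex 480/em 530 nm; Controls: DMSO with and without IMP-1; Repeats: singlicate testing.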
VIM-2 inhibitor: blocks Pseudomonas aeruginosa VIM-2 metallo-beta-lactamase; inhibition, % at 5.6 µM; purified VIM-2, nitrocefin hydrolysis, epi-absorbance fluorescence; hit rate 0.89% among 290,000; AID 1527;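 active means inhibition above the mean of all tested compounds plus 3 SD, cutoff set per screening run, cut at about 7.5% in these data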;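 further: red hydrolysis product quenches plate fluorescence so inhibitors raise well fluorescence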
sPLA2-III inh: Inhibits HGIII-sPLA2 liposome hydrolysis, primary screen; Q9NZ20; inhibition, % at 12.2 µM; QFRET BODIPY PC-A2 liposome hydrolysis, fluorescence; hit rate 0.56% among 370,000; AID 743126;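 active means inhibition above mean plus 3 SD of compounds lying within the high and low control bounds, cut at about 19% in these data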
Target sequence (Q9NZ20 whole entry, looked up): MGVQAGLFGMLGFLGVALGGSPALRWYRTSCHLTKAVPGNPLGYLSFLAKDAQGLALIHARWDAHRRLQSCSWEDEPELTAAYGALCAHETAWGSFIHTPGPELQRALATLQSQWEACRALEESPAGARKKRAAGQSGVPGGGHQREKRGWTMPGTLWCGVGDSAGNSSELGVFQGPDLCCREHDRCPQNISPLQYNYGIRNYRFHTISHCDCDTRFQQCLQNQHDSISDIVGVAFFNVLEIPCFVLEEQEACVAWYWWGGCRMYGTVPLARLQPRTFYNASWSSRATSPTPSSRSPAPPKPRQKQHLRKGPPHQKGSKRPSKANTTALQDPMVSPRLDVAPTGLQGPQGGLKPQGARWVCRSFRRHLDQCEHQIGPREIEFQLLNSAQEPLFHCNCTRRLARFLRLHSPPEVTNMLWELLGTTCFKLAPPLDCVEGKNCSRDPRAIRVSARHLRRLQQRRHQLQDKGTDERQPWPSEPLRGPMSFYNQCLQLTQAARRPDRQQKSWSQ
M18AAP inhibitor: blocks P. falciparum M18 aspartyl aminopeptidase. recombinant PfM18AAP, H-Glu-NHMec fluorogenic cleavage. hit rate 1.2% among 290,000. inhibition, % at 7.35 µM;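 active means inhibition above the campaign mean inhibition over all tested compounds plus 3 SD, cut at about 28% in these data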
Of the large screens only hits and unclear results are named; the others gave an inactive call.

COc1ccccc1OCC(=O)OC/C(O)=C(\C#N)c1nc2ccccc2[nH]1	VIM-2 inhibitor 11.3
CC(=O)Nc1cccc(C(=O)OC(C)C(=O)N2CCc3ccccc32)c1 (stereo not given)	none (no result: IMP-1 inh, VIM-2 inhibitor, M18AAP inhibitor)
Cc1ccc(O)c(NC(=O)CSc2n[nH]c(-c3ccccc3)n2)c1	none
N#CCC(=O)N/N=C/c1cccc(Oc2ccccc2)c1	M18AAP inhibitor 30
CCN(CC(=O)Nc1ccc(S(=O)(=O)N2CCCC2)cc1)CC(=O)Nc1ccccc1C(F)(F)F	none (no result: IMP-1 inh, VIM-2 inhibitor, M18AAP inhibitor)
CC(=O)N1N=C(c2ccc(C)cc2)CC1c1ccco1 (stereo not given)	none
O=C(c1cnn(C(=O)c2ccccc2)c1)c1ccccc1O	M18AAP inhibitor 31
Cc1ccc2c(c1)N(CCCC(=O)NCc1cccs1)C(=O)CO2	none (no result: IMP-1 inh, VIM-2 inhibitor, M18AAP inhibitor)
CCCCCc1ccnc(CC(=O)c2ccc(OC)cc2)c1	none (no result: IMP-1 inh, VIM-2 inhibitor, M18AAP inhibitor)
COCCCn1c(-c2ccccc2Cl)n[nH]c1=S	VIM-2 inhibitor 10
Cc1ccc2nc(-c3ccc(NC(=O)CSc4nnc(-c5cccc(Cl)c5)n4Cc4ccco4)cc3)sc2c1	none (no result: IMP-1 inh, VIM-2 inhibitor, M18AAP inhibitor)
O=C1NCCCc2c1oc1cc(Br)c(O)c(Br)c21	none
OC(c1ccccc1)(c1ccccc1)C1CCN(CCCOc2ccc(Br)cc2)CC1	none (no result: IMP-1 inh, VIM-2 inhibitor, M18AAP inhibitor)
CC(=O)Nc1cccc(NC(=O)c2cc(-c3cccnc3)nc3ccc(Br)cc23)c1	IMP-1 inh 5.2
Nc1nc(-c2ccc3c(c2)OCCO3)c(CC(=O)O)s1	IMP-1 inh 9.9
O=C(Nc1ccc(-c2nc3ccc(NC(=O)c4cccs4)cc3[nH]2)cc1)c1cccs1	IMP-1 inh 11.8
COc1cc(/C=N/NC(=O)c2cc3c(ccc4ccccc43)o2)cc(OC)c1O	M18AAP inhibitor 31.6
Cc1ccc(C)c(NC(=O)Cn2nnc(-c3ccncc3)n2)c1	none (no result: IMP-1 inh, VIM-2 inhibitor, M18AAP inhibitor)
CC(=O)Nc1sc2c(c1-c1nc3ccccc3s1)CCCN(C(C)C)C2	none (no result: IMP-1 inh, VIM-2 inhibitor, M18AAP inhibitor)
COc1ccc(C2=NS(=O)(=O)N(C)C(C(=O)NCc3cccs3)=C2)cc1OC	none
O=C(Nc1ccc(Cl)c(Cl)c1)c1cccc2c1-c1ccccc1C2=O	none (no result: IMP-1 inh, VIM-2 inhibitor, M18AAP inhibitor)
COc1ccc(C(C(=O)N(C)C2CCCC2)N(Cc2ccc(F)cc2)C(=O)c2csc3ccc(Cl)cc23)cc1OC (stereo not given)	none (no result: IMP-1 inh, VIM-2 inhibitor, M18AAP inhibitor)
COc1cccc2sc3ccc(NCc4ccc5c(c4)OCO5)cc3c(=O)c12	VIM-2 inhibitor 9.2
COc1ccc(N=Cc2cc(Cc3ccccc3Cl)cc([N+](=O)[O-])c2O)cc1OC	none (no result: sPLA2-III inh)
CCOC(=O)Cn1nnnc1C(CC)N(Cc1cccs1)Cc1cc2cc(C)ccc2[nH]c1=O (stereo not given)	none
O=C(O)c1ccccc1Oc1ccc(Oc2ccccc2)cc1	none
CCCCN(C)CCNC(=O)c1cc2c(-c3ccccc3F)nn(C)c2s1	VIM-2 inhibitor 11.0
Cc1ccc(CC2C(=O)N(c3cc(Cl)ccn3)C(=O)C2C)cc1 (stereo not given)	IMP-1 inh 13.4
CC(=O)/C=C(\C)Nc1ccccc1O	M18AAP inhibitor 29
Cc1cc(C(=O)Nc2ncn[nH]2)ccc1[N+](=O)[O-]	M18AAP inhibitor 29.6
COc1cc(/C=N/NC(=O)c2c(-c3c(Cl)cccc3Cl)noc2C)ccc1OCC(N)=O	none
CCOC(=O)/C=c1\s/c(=C\c2c(OCC)ccc3ccccc23)c(=O)n1CC(=O)NCC1CCCO1 (stereo not given)	none
Cc1ccc(-c2nn(C)c(=O)c3ccccc23)cc1CN1CCCCC1	VIM-2 inhibitor 9.2
O=C(NC1CCCC1)c1ccc(COc2ccccc2)o1	none (no result: IMP-1 inh, VIM-2 inhibitor, M18AAP inhibitor)
O=C(Nc1ccccn1)NC1CCCCC1	IMP-1 inh 4.7
COc1ccc(Cl)cc1Nc1nc(Cl)nc(NCCO)n1	none (no result: IMP-1 inh, VIM-2 inhibitor, M18AAP inhibitor)
O=C1c2cccc3c(N4CCCCC4)ccc(c23)C(=O)N1c1ccccn1	IMP-1 inh 5.8
CCOC(=O)c1csc(NC(=O)C2CCCN(S(=O)(=O)c3ccccc3)C2)n1 (stereo not given)	none (no result: IMP-1 inh, VIM-2 inhibitor, M18AAP inhibitor)
O=C1CSC(=S)N1/N=C/c1ccc(C(F)(F)F)cc1	M18AAP inhibitor 30.8
COc1ccccc1N1CCN(S(=O)(=O)c2cc3[nH]c(=O)c(=O)[nH]c3cc2C)CC1	IMP-1 inh 4.5
O=C1C=C(NNC(=O)c2ccncc2)CC(c2ccccc2)C1 (stereo not given)	IMP-1 inh 5.9
CSc1ccccc1NC(=O)c1cc(-c2cccnc2)nc2ccc(Br)cc12	IMP-1 inh 6.3
CC(=O)Oc1ccc(C(=O)Nc2cccc(-c3nnc(-c4ccco4)o3)c2)cc1	IMP-1 inh 42
CCCc1cc(=O)oc2cc(C)c(CN3CCCC3)c(O)c12	IMP-1 inh 7.7
COc1cccc2c3c(c(C)nc12)CCN3c1ccccc1	VIM-2 inhibitor 11
O=C(NCc1ccc2c(c1)OCO2)c1cc2ccccc2oc1=O	none
NC(=O)[C@@H]1CCCNc2c(I)cc([N+](=O)[O-])cc2C(=O)N[C@@H](CCCN=C(N)N)C(=O)N[C@@H](CCCN=C(N)N)C(=O)N1	IMP-1 inh 12 (no result: sPLA2-III inh)
O=C(COC(=O)c1ccc(Sc2ncn[nH]2)c([N+](=O)[O-])c1)Nc1ccc(Cl)cc1	none (no result: IMP-1 inh, VIM-2 inhibitor, M18AAP inhibitor)
COn1c(=O)c(=O)n(O)c2ccccc21	none
COC(=O)c1cc(-c2ccc(OC)c(OC)c2)c2c(=O)[nH]c(=O)n(C)c2n1	VIM-2 inhibitor 9.4
C(C#CCCCCCCCCC[n+]1ccccc1)#CCCCCCCCCC[n+]1ccccc1	none
CCc1cccc(Nc2c3c(nc4ncnn24)CCC3)c1	VIM-2 inhibitor 9.9
COc1cc(S(=O)(=O)NCC2CCCO2)c(OC)cc1Cl (stereo not given)	none
CCOc1cc(CNc2ccc(CNc3ncn[nH]3)cc2)ccc1OCc1ccccc1	M18AAP inhibitor 39.6
CN(Cc1ccccc1F)C(=O)C1CCC(CNS(=O)(=O)c2cccc3cccnc23)CC1 (stereo not given)	none (no result: IMP-1 inh, VIM-2 inhibitor, M18AAP inhibitor)
COc1cccc2c1nc(C)c1cc(C)oc12	none
Cc1cc(C)c2c(=O)n(CC(=O)Nc3cccc(F)c3)sc2n1	M18AAP inhibitor 65.4
CCc1nn(CC(=O)NCCN2CCN(C)CC2)c(=O)c2cc3c(OC)cccc3n12	VIM-2 inhibitor 12
O=C(NCc1ccc(F)cc1)C1CCCN(c2nc3ccccc3o2)C1 (stereo not given)	none (no result: IMP-1 inh, VIM-2 inhibitor, M18AAP inhibitor)
CCCn1c(NCc2cc(C)ccc2O)nc2ccccc21	M18AAP inhibitor 30.4
Cc1ccc(-c2cc(C(F)(F)F)n3nc(C(=O)N4CCN5CCCC5C4)cc3n2)cc1 (stereo not given)	VIM-2 inhibitor 10
CCOC(=O)N1CCN(S(=O)(=O)c2ccc(F)c(C(=O)Nc3ccc(C)c(Cl)c3)c2)CC1	none
COc1ccc(C(C[N+](=O)[O-])c2c(C)[nH]c3ccccc23)cc1OC (stereo not given)	IMP-1 inh 13
CN1C2=N[C@H](c3ccc(Br)cc3)CC(=O)N2/C(=C\c2ccccc2)[C@@H]1c1ccccc1	none (no result: IMP-1 inh, VIM-2 inhibitor, M18AAP inhibitor)
